According to ChEMBL document CHEMBL3102769, “Synthesis, docking simulation, biological evaluations and 3D-QSAR study of 5-Aryl-6-(4-methylsulfonyl)-3-(metylthio)-1,2,4-triazine as selective cyclooxygenase-2 inhibitors” (Bioorg Med Chem, 2014):

Tests used:
[1] = biological target: T1, Prostaglandin G/H synthase 1 (Ovis aries, UniProt P05979); experiment: Inhibition of ovine COX1 using arachidonic acid as substrate by chemiluminescence assay
T1 sequence (P05979 whole entry): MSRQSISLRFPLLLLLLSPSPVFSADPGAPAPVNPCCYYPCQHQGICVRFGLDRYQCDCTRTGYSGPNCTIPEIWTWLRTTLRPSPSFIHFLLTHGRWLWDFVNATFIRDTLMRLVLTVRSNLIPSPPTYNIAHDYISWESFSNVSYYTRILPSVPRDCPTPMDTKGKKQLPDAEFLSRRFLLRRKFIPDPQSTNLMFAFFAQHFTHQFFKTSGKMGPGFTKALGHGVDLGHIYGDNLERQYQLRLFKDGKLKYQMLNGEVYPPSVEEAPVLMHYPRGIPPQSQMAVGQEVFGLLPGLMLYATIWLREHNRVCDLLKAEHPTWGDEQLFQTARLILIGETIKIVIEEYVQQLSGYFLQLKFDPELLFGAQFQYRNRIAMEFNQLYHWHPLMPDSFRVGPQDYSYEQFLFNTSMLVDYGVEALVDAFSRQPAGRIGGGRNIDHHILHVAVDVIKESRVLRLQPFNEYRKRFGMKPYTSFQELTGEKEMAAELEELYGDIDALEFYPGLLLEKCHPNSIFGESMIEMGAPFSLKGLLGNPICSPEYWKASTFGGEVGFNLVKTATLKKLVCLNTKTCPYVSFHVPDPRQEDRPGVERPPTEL
Summary of the method: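 Ovine COX-1 chemiluminescent inhibitor screening kit: heme-catalyzed hydroperoxidase activity generates luminescence with a cyclic naphthalene hydrazide and arachidonic acid substrate. Luminescence serves as the index of catalytic activity. IC50 is the concentration giving 50% inhibition of enzyme activity.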

Rattus norvegicus [2] = experiment: Antiinflammatory activity in Wistar rat assessed as change in carrageenan-induced hind paw thickness at 3 mg/kg, ip administered 30 mins prior to carrageenan-challenge measured after 2 hrs (reference value: 1.86 +/- 0.38 mm); assay type: functional; conditions: route intraperitoneal
Rattus norvegicus [3] = experiment: Antiinflammatory activity in Wistar rat assessed as change in carrageenan-induced hind paw thickness at 6 mg/kg, ip administered 30 mins prior to carrageenan-challenge measured after 2 hrs (reference value: 1.86 +/- 0.38 mm); assay type: functional; conditions: route intraperitoneal
Rattus norvegicus [4] = experiment: Antiinflammatory activity in Wistar rat assessed as change in carrageenan-induced hind paw thickness at 3 mg/kg, ip administered 30 mins prior to carrageenan-challenge measured after 1 hr (reference value: 1.84 +/- 0.41 mm); assay type: functional; conditions: route intraperitoneal
Rattus norvegicus [5] = experiment: Antiinflammatory activity in Wistar rat assessed as change in carrageenan-induced hind paw thickness at 3 mg/kg, ip administered 30 mins prior to carrageenan-challenge measured after 3 hrs (reference value: 1.78 +/- 0.39 mm); assay type: functional; conditions: route intraperitoneal
Mus musculus [6] = experiment: Antinociceptive activity in Swiss albino mouse assessed as licking time in primary neurogenic period at 6 mg/kg, ip administered 30 mins prior to formalin-challenge (reference value: 80 +/- 19 seconds); assay type: functional; conditions: route intraperitoneal
Mus musculus [7] = experiment: Antinociceptive activity in Swiss albino mouse assessed as licking time in primary neurogenic period at 3 mg/kg, ip administered 30 mins prior to formalin-challenge (reference value: 80 +/- 19 seconds); assay type: functional; conditions: route intraperitoneal
Mus musculus [8] = experiment: Antinociceptive activity in Swiss albino mouse assessed as licking time in secondary inflammatory period at 3 mg/kg, ip administered 30 mins prior to formalin-challenge (reference value: 217 +/- 68.5 seconds); assay type: functional; conditions: route intraperitoneal
Rattus norvegicus [9] = experiment: Antiinflammatory activity in Wistar rat assessed as change in carrageenan-induced hind paw thickness at 6 mg/kg, ip administered 30 mins prior to carrageenan-challenge measured after 3 hrs (reference value: 1.78 +/- 0.39 mm); assay type: functional; conditions: route intraperitoneal
Mus musculus [10] = experiment: Antinociceptive activity in Swiss albino mouse assessed as licking time in secondary inflammatory period at 6 mg/kg, ip administered 30 mins prior to formalin-challenge (reference value: 217 +/- 68.5 seconds); assay type: functional; conditions: route intraperitoneal
Rattus norvegicus [11] = experiment: Antiinflammatory activity in Wistar rat assessed as change in carrageenan-induced hind paw thickness at 6 mg/kg, ip administered 30 mins prior to carrageenan-challenge measured after 1 hr (reference value: 1.84 +/- 0.41 mm); assay type: functional; conditions: route intraperitoneal
Rattus norvegicus [12] = experiment: Antiinflammatory activity in Wistar rat assessed as change in carrageenan-induced hind paw thickness at 5 mg/kg, ip administered 30 mins prior to carrageenan-challenge measured after 1 hr (reference value: 1.84 +/- 0.41 mm); assay type: functional; conditions: route intraperitoneal
Mus musculus [13] = experiment: Antinociceptive activity in Swiss albino mouse assessed as licking time in secondary inflammatory period at 5 mg/kg, ip administered 30 mins prior to formalin-challenge (reference value: 217 +/- 68.5 seconds); assay type: functional; conditions: route intraperitoneal
Rattus norvegicus [14] = experiment: Antiinflammatory activity in Wistar rat assessed as change in carrageenan-induced hind paw thickness at 5 mg/kg, ip administered 30 mins prior to carrageenan-challenge measured after 3 hrs (reference value: 1.78 +/- 0.39 mm); assay type: functional; conditions: route intraperitoneal
Rattus norvegicus [15] = experiment: Antiinflammatory activity in Wistar rat assessed as change in carrageenan-induced hind paw thickness at 5 mg/kg, ip administered 30 mins prior to carrageenan-challenge measured after 2 hrs (reference value: 1.86 +/- 0.38 mm); assay type: functional; conditions: route intraperitoneal
Mus musculus [16] = experiment: Antinociceptive activity in Swiss albino mouse assessed as licking time in primary neurogenic period at 5 mg/kg, ip administered 30 mins prior to formalin-challenge (reference value: 80 +/- 19 seconds); assay type: functional; conditions: route intraperitoneal

SMILES	IC50 [1] [µM]	Activity (Rattus norvegicus [2]) [mm]	Activity (Rattus norvegicus [3]) [mm]	Activity (Rattus norvegicus [4]) [mm]	Activity (Rattus norvegicus [5]) [mm]	Time (Mus musculus [6]) [s]	Time (Mus musculus [7]) [s]	Time (Mus musculus [8]) [s]	Activity (Rattus norvegicus [9]) [mm]	Time (Mus musculus [10]) [s]	Activity (Rattus norvegicus [11]) [mm]	Activity (Rattus norvegicus [12]) [mm]	Time (Mus musculus [13]) [s]	Activity (Rattus norvegicus [14]) [mm]	Activity (Rattus norvegicus [15]) [mm]	Time (Mus musculus [16]) [s]
CSc1nnc(-c2ccc(S(C)(=O)=O)cc2)c(-c2ccc(C)cc2)n1	52.4	0.68	0.8	0.87	0.55	61	49	175	0.67	139	0.98					
CSc1nnc(-c2ccc(S(C)(=O)=O)cc2)c(-c2ccccc2)n1	54.4	1.77	0.94	1.45	1.19	58	57	133	0.83	155	1.09					
COc1ccc(-c2nc(SC)nnc2-c2ccc(S(C)(=O)=O)cc2)cc1	50.1	0.72	0.43	0.96	0.64	49	46	227	0.3	118	0.58					
CSc1nnc(-c2ccc(S(C)(=O)=O)cc2)c(-c2ccc(Cl)cc2)n1	39.5	0.71	0.58	1	0.54	37	30	85	0.41	140	0.89					
CSc1nnc(-c2ccc(S(C)(=O)=O)cc2)c(-c2ccc(F)cc2)n1	51.6	1.16	0.56	1.24	0.97	34	52	127	0.34	152	0.75					
COc1ccc2c(c1)c(CC(=O)O)c(C)n2C(=O)c1ccc(Cl)cc1 [INDOMETHACIN]												1.05	127	0.57	0.81	45
